# Experimental data from ChEMBL document CHEMBL1158577, “Role of hydrophobic substituents on the terminal nitrogen of histamine in receptor binding and agonist activity: development of an orally active histamine type 3 receptor agonist and evaluation of its antistress activity in mice” (J Med Chem, 2010).
# The source made the active and inactive calls. The rule behind the calls is not given here.
# What was measured:
# Histamine H3 receptor [1] = biological target: T1, Histamine H3 receptor (Homo sapiens, UniProt Q9Y5N1); test: Agonist activity at human recombinant histamine H3 receptor expressed in CHO cells assessed as [35S]GTPgammaS binding after 1 hr by liquid scintillation counting; format: functional, cell-based
# T1 sequence (Q9Y5N1 whole entry): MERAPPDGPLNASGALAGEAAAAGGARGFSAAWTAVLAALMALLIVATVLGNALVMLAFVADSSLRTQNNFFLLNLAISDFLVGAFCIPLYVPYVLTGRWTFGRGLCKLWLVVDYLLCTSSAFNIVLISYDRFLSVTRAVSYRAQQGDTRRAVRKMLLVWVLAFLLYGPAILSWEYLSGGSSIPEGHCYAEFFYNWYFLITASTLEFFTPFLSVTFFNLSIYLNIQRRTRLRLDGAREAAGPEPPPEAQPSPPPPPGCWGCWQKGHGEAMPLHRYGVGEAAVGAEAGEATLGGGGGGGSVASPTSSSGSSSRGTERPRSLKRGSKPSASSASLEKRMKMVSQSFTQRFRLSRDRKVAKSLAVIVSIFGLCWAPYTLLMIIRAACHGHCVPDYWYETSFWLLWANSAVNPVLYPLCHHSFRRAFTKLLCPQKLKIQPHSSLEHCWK
# How it was run: (§1)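 Used CHO cells stably expressing the human H3R for both affinity (pKi) and functional agonist measurements. Each value is the mean ± SEM of n = 3.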
# Histamine H3 receptor [2] = biological target: T1, Histamine H3 receptor; test: Agonist activity at human recombinant histamine H3 receptor expressed in CHO cells assessed as [35S]GTPgammaS binding at 10 nM after 1 hr by liquid scintillation counting relative to (R)-alpha-methylhistamine; format: functional, cell-based
# How it was run: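 CHO cells stably expressing human H3R. Agonist response is given as a percent of the response to the reference H3R agonist. Results are mean ± SEM, n = 3.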
# Histamine H3 receptor [3] = biological target: T1, Histamine H3 receptor; test: Displacement of [3H[N-alpha-methylhistamine form human recombinant histamine H3 receptor expressed in CHO cells after 1 hr by liquid scintillation counting; format: cell-based; how it was run: as §1
# Mus musculus [4] = test: In-vivo agonist activity at histamine H3 receptor in ddY mouse assessed as N-tele-methylhistamine level per gram of brain at 30 mg/kg, po by gas chromatography (RVb = 315 +/- 20 ng); format: functional, organism-based; set-up: dose 30 mg/kg
# Mus musculus [5] = test: In-vivo agonist activity at histamine H3 receptor in ddY mouse assessed as N-tele-methylhistamine level per gram of brain at 5 mg/kg, po by gas chromatography (RVb = 315 +/- 20 ng); format: functional, organism-based; set-up: dose 5 mg/kg
# Mus musculus [6] = test: In-vivo agonist activity at histamine H3 receptor in ddY mouse assessed as N-tele-methylhistamine level per gram of brain at 1 mg/kg, po by gas chromatography (RVb = 315 +/- 20 ng); format: functional, organism-based; set-up: dose 1 mg/kg
EC50 (Histamine H3 receptor [1]; read-out: EC50),Activity (Histamine H3 receptor [2]),Ki (Histamine H3 receptor [3]),Structure (SMILES),also measured
65 nM,56%,24 nM,COc1ccc(NCCc2c[nH]cn2)cc1,–
–,–,4.1 nM,c1ncc(CCNc2ccc(C3CCCCC3)cc2)[nH]1,–
–,42%,–,c1ccc(NCCc2c[nH]cn2)cc1,–
–,49%,–,Cc1ccc(NCCc2c[nH]cn2)cc1,–
–,70%,–,CC(C)(C)c1ccc(NCCc2c[nH]cn2)cc1,–
1.6 nM,–,0.89 nM,CC(C)(C)c1ccc(NCCc2cnc[nH]2)cc1,–
–,inactive,–,c1nc(CCNc2ccc(C3CCCCC3)cc2)c[nH]1,EC50 (Histamine H3 receptor [1]; cho): Not Active
88 nM,–,14 nM,Cc1ccc(NCCc2cnc[nH]2)cc1,–
–,91%,–,N=C(N)SCCc1c[nH]cn1,Nτ-methylhistamine level (Mus musculus [4]): 98 ng/g; Nτ-methylhistamine level (Mus musculus [5]): 133 ng/g; Nτ-methylhistamine level (Mus musculus [6]): 239 ng/g
